Source: ChEMBL document CHEMBL1811786, “Identification of MK-5710 ((8aS)-8a-methyl-1,3-dioxo-2-[(1S,2R)-2-phenylcyclo- propyl]-N-(1-phenyl-1H-pyrazol-5-yl)hexahydro-imidazo[1,5-a]pyrazine-7(1H)-carboxamide), a potent smoothened antagonist for use in Hedgehog pathway dependent malignancies, part 2” (Bioorg Med Chem Lett, 2011)

How the values were obtained:
[1] = target: Cytochrome P450 3A4 (Homo sapiens, UniProt P08684); test: Inhibition of CYP3A4; type: ADME
[2] = tested on: Mus musculus; test: Toxicity in mouse medulloblastoma allograft model assessed as adverse effects at 40 mg/kg, po bid for 3 weeks; type: organism-based; set-up: dose 40 mg/kg, route oral; conditions: in vivo, 504 h
Procedure, shortened: (§1)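 Primary mouse medulloblastoma allograft, subcutaneous. Mice randomized when tumors averaged 400 mm³. Oral dosing for 3 weeks, bid at 40, 80, 120 or 160 mg/kg, or 80 mg/kg qd. Compound given as a suspension in 0.24% SDS/0.5% Methocel, with a BID vehicle control. Tumor volume tracked over days; body weight, physical signs and mortality monitored.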

[3] = species on record: Canis familiaris; test: Clearance in dog; type: ADME, organism-based, Canis lupus familiaris; conditions: in vivo
[4] = tested on: Mus musculus; test: Inhibition of Shh pathway in mouse medulloblastoma allograft model assessed as reduction in tumor Gli-1 mRNA expression at 80 mg/kg, po administered as single dose measured after 4 hrs; type: functional
Procedure, shortened: (§2)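 Tumor-bearing medulloblastoma mice given a single oral 80 mg/kg dose. Tumor biopsies taken at timepoints up to 24 h; Hh-pathway inhibition measured as reduction of Gli-1 mRNA.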

[5] = tested on: Mus musculus; test: Inhibition of Shh pathway in mouse medulloblastoma allograft model assessed as reduction in tumor Gli-1 mRNA expression at 80 mg/kg, po administered as single dose measured after 6 hrs; type: functional; procedure, shortened: as §2
[6] = Volume of distribution at steady state in dog; type: ADME, organism-based, Canis lupus familiaris; conditions: in vivo, read-out: Vdss
[7] = tested on: Mus musculus; test: Toxicity in mouse medulloblastoma allograft model assessed as adverse effects at 120 mg/kg, po bid for 3 weeks; type: organism-based; set-up: dose 120 mg/kg, route oral; conditions: in vivo, 504 h; procedure, shortened: as §1
[8] = tested on: Mus musculus; test: Inhibition of Shh pathway in mouse medulloblastoma allograft model assessed as reduction in tumor Gli-1 mRNA expression at 80 mg/kg, po administered as single dose measured after 8 hrs; type: functional; procedure, shortened: as §2
[9] = tested on: Canis familiaris; test: Toxicity in iv dosed vagotomized dog assessed as change in hemodynamic parameters; type: organism-based, Canis lupus familiaris; conditions: in vivo
[10] = Half life in dog; type: ADME, organism-based, Canis lupus familiaris; conditions: in vivo
[11] = tested on: Mus musculus; test: Toxicity in mouse medulloblastoma allograft model assessed as adverse effects at 160 mg/kg, po bid for 3 weeks; type: organism-based; set-up: dose 160 mg/kg, route oral; conditions: in vivo, 504 h; procedure, shortened: as §1
[12] = target: T1, Protein smoothened (Homo sapiens, UniProt Q99835); test: Displacement of BODIPY-cyclopamine from human Smo expressed in HEK293 cells in presence of 20% normal human serum; type: cell-based
Procedure, shortened: (§3)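 Competition binding: displacement of fluorescently labeled bodipy-cyclopamine from recombinant human Smo expressed in HEK-293 cells. Run in 2% fetal calf serum and, separately, in 20% normal human serum. IC50 values are means of at least five experiments.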

[13] = Oral bioavailability in dog; type: ADME, organism-based, Canis lupus familiaris; conditions: in vivo
[14] = species on record: Rattus norvegicus; test: Clearance in rat; type: ADME, organism-based; conditions: in vivo
[15] = target: Cytochrome P450 2D6 (Homo sapiens, UniProt P10635); test: Inhibition of CYP2D6; type: ADME
[16] = Cmax in iv dosed dog; type: ADME, organism-based, Canis lupus familiaris; set-up: route intravenous; conditions: in vivo
[17] = tested on: Canis familiaris; test: Toxicity in iv dosed vagotomized dog assessed as change in cardiovascular parameters; type: organism-based, Canis lupus familiaris, Heart; conditions: in vivo
[18] = target: T1, Protein smoothened; test: Displacement of BODIPY-cyclopamine from human Smo expressed in HEK293 cells in presence of 2% fetal calf serum; type: cell-based; procedure, shortened: as §3
[19] = target: Cytochrome P450 2C9 (Homo sapiens, UniProt P11712); test: Inhibition of CYP2C9; type: ADME
[20] = tested on: Mus musculus; test: Toxicity in mouse medulloblastoma allograft model assessed as adverse effects at 80 mg/kg, po qd for 3 weeks; type: organism-based; set-up: dose 80 mg/kg, route oral; conditions: in vivo, 504 h; procedure, shortened: as §1
[21] = tested on: Mus musculus; test: Toxicity in mouse medulloblastoma allograft model assessed as adverse effects at 80 mg/kg, po bid for 3 weeks; type: organism-based; set-up: dose 80 mg/kg, route oral; conditions: in vivo, 504 h; procedure, shortened: as §1
[22] = Inhibition of Voltage-gated sodium channel at 30 uM
[23] = Volume of distribution at steady state in rat; type: ADME, organism-based; conditions: in vivo, read-out: Vdss
[24] = tested on: Mus musculus; test: Inhibition of Shh pathway in mouse medulloblastoma allograft model assessed as reduction in tumor Gli-1 mRNA expression at 80 mg/kg, po administered as single dose; type: functional, organism-based; set-up: dose 80 mg/kg; conditions: TDE = time-dependent effect; procedure, shortened: as §2
[25] = Half life in rat; type: ADME, organism-based; conditions: in vivo
[26] = Oral bioavailability in rat; type: ADME, organism-based; conditions: in vivo
[27] = target: hERG (KCNH2) (Homo sapiens, UniProt Q12809); test: Inhibition of human ERG at 30 uM
Chain of hERG (KCNH2) (Q12809 whole entry): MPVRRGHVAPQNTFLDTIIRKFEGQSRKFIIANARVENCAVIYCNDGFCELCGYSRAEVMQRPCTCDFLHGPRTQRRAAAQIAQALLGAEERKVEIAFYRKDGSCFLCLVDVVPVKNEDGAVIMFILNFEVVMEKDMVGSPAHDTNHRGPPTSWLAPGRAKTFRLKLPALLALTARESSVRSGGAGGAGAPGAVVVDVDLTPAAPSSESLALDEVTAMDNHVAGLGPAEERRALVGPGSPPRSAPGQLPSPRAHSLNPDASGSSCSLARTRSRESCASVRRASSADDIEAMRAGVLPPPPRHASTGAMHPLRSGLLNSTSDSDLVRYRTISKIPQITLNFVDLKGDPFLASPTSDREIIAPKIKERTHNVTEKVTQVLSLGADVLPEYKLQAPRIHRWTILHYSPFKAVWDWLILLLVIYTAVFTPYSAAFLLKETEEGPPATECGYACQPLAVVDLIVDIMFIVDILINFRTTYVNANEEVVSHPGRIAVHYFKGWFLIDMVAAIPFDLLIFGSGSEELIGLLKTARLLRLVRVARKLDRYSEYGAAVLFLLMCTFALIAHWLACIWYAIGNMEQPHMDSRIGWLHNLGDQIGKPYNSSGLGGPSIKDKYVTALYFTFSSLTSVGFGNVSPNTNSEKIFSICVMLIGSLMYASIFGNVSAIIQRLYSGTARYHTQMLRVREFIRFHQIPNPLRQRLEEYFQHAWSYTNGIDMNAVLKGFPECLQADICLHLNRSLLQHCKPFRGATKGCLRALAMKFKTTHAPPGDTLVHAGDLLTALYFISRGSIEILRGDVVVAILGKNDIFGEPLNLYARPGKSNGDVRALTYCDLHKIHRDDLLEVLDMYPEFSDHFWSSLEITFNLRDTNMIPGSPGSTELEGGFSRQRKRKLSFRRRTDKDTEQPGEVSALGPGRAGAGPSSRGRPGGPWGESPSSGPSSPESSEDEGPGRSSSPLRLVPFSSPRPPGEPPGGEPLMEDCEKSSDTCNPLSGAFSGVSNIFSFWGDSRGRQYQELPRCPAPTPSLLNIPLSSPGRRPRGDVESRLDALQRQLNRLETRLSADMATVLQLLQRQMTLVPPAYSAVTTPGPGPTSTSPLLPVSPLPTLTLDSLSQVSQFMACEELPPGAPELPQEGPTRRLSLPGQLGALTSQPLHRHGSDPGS

T1 sequence (Q99835 whole entry): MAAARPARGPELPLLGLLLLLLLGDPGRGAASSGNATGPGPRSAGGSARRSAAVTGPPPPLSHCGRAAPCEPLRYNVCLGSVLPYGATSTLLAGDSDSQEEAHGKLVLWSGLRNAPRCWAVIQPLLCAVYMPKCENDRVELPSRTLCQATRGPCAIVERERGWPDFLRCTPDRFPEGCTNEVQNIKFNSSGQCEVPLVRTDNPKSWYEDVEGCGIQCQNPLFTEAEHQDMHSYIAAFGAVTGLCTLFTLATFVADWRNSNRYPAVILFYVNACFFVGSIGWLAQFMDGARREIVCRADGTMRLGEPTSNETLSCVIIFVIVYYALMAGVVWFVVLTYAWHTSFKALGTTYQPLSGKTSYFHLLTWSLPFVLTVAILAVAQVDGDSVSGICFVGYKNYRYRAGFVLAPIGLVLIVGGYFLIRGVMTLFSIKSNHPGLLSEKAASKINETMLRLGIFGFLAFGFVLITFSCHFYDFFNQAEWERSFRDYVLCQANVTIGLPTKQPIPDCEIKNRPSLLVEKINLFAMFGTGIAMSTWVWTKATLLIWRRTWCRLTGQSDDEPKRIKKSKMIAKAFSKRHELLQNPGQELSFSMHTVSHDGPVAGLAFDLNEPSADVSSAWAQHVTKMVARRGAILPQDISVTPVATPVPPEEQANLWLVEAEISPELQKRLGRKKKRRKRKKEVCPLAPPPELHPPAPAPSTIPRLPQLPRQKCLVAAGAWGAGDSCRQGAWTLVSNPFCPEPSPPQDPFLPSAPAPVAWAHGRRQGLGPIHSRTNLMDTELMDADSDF
Chain of Cytochrome P450 2C9 (P11712 whole entry): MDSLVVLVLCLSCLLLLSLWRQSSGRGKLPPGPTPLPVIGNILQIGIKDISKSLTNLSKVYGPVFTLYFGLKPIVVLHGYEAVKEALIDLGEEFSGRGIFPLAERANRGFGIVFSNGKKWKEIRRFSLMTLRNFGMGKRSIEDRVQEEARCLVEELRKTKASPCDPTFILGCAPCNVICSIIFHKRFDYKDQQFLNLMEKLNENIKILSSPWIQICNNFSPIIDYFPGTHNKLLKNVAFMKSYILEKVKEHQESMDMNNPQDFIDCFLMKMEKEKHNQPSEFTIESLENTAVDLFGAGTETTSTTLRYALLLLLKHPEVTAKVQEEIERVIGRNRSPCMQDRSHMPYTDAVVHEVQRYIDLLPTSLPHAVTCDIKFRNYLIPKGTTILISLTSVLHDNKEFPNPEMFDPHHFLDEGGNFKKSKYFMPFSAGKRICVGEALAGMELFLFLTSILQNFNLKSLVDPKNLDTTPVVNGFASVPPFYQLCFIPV
Chain of Cytochrome P450 2D6 (P10635 whole entry): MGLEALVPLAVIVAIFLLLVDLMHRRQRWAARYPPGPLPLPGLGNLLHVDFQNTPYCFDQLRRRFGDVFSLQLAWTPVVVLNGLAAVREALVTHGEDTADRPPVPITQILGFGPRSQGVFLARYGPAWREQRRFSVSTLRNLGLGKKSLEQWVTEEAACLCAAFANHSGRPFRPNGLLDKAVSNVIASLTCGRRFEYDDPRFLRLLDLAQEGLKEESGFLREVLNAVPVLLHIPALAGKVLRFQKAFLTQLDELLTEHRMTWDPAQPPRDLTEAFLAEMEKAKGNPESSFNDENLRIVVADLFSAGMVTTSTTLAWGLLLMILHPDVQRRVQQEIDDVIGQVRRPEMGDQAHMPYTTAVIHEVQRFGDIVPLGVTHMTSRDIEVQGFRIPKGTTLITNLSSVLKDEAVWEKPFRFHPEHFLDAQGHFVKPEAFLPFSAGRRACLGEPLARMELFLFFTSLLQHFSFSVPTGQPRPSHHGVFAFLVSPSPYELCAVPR
Chain of Cytochrome P450 3A4 (P08684 whole entry): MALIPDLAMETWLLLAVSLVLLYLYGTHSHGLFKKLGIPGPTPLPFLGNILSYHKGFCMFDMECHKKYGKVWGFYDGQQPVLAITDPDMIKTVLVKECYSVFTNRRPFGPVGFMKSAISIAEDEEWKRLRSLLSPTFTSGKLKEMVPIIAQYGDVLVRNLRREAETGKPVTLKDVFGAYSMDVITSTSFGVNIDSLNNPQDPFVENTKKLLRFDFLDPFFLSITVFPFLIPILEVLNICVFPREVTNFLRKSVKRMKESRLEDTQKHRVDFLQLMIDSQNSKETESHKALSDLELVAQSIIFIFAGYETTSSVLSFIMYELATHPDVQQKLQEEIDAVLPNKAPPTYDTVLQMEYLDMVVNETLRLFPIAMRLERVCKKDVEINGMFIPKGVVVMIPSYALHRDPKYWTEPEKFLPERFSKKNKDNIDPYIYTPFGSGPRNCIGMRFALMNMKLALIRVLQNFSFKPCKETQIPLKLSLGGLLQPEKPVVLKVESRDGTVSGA

- IC50 [1]: > 40 µM
- clearance [3]: 22 mL/min/kg
- Vd [6]: 2 L/kg
- half-life [10]: 66 min
- IC50 [12]: 22 nM
- bioavailability [13]: 52%
- clearance [14]: 22 mL/min/kg
- IC50 [15]: > 40 µM
- Cmax [16]: 16 µM
- IC50 [18]: 13 nM
- IC50 [19]: > 40 µM
- inhibition [22]: 45%
- Vd [23]: 2.9 L/kg
- half-life [25]: 306 min
- bioavailability [26]: 40%
Structure (SMILES): C[C@@]12CN(C(=O)Nc3ccnn3-c3ccccc3)CCN1C(=O)N([C@H]1C[C@@H]1c1ccccc1)C2=O
- Activity [2]: Non-toxic
- inhibition in vivo at 80 mg/kg [4]: 77%
- inhibition in vivo at 80 mg/kg [5]: > 85%
- Activity [7]: Non-toxic
- inhibition in vivo at 80 mg/kg [8]: > 85%
- Activity [9]: Non-toxic
- Activity [11]: Non-toxic
- Activity [17]: Non-toxic
- Activity [20]: Non-toxic
- Activity [21]: Non-toxic
- inhibition [24]: tde
- inhibition at 30 µM [27]: 27%
